Source: PubChem
697 NFkB inh = lowers PMA/ionomycin-induced NF-kB signal in 697 B cells | hit rate 0.33% among 330,000 | 697 B-cell NF-kB luciferase reporter, 16 h | inhibition, % at 4 µM; in the data active means inhibition above about 35%
NR2E3 ag-1 = activates human photoreceptor nuclear receptor NR2E3 | hit rate 0.12% among 320,000 | AID 2300 | Q9Y5X4 | GST-NR2E3/biotin-RetCOR TR-FRET, 1536-well | inhibition of corepressor binding, % at 4.78 µM;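 active means percent inhibition above the cutoff of mean plus 3 SD of all tested compounds, set per screening campaign, cut at about 20% in these data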;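 further: 0% = DMSO wells and 100% = biotin wells as full block of FRET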
Target sequence (Q9Y5X4 whole entry, looked up): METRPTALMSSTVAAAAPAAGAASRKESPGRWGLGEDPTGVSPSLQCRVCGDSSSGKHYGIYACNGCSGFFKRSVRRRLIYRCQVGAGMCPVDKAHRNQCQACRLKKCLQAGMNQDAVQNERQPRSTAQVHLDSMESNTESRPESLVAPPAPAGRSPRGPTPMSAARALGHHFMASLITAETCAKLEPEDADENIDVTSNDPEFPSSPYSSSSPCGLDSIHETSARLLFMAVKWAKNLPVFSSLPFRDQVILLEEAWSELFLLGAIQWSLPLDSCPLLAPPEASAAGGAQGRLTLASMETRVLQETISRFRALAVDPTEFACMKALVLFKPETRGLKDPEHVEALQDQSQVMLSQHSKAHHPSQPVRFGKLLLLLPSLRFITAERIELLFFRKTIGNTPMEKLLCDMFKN
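Material: NR2E3–RetCOR corepressor complex | Quantity: 1.35 nM GST-tagged NR2E3 final | Schedule: 5 h at 4 °C | Replication: Singlicate compound wells | Reagent: RetCOR corepressor, biotinylated, 7 nM | Controls: Biotin wells as high control, 0.6% DMSO wells as low control | Signal: TR-FRET, Eu(K)-anti-GST donor, streptavidin-D2 acceptor, ex 340, em 617/671 nm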
NR2E3 ag-2 = agonists of human NR2E3 nuclear receptor; CHO-S Gal4-NCOR/VP16-NR2E3 two-hybrid, luciferase; inhibition of corepressor binding, % at 3.98 µM; hit rate 0.35% among 360,000; AID 602229;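 active means inhibition above the mean of all tested compounds plus 3 SD, cut at about 70% in these data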;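 further: 0% = DMSO with NR2E3 transfected cells and 100% = cells lacking NR2E3 construct; higher means lower luciferase signal from less NR2E3 corepressor binding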
Jurkat NFkB inh = lowers PMA/ionomycin-induced NF-kB signal in Jurkat cells; PMA/ionomycin-induced NF-kB luciferase reporter, luminescence; inhibition, % at 4 µM; hit rate 0.53% among 330,000; in the data active means inhibition above about 50%
miR-122 sensor = inhibitors of miR-122 in Huh7 cells; Huh7 miR-122 Renilla luciferase sensor, 48 h; neutral wells = 0, positive control = 100; activation (reporter increase), % at 12.5 µM; hit rate 0.3% among 340,000; AID 602342;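 active means mean replicate activation score at least 90 and every replicate individually at or above 90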;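 further: higher luciferase means less miR-122 activity so hits act as miR-122 inhibitors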
FGF22 binding = FGF22 (human) thermal shift binding; Q9HCT0; recombinant FGF22 thermal shift, SYPRO orange fluorescence; percent of sucrose octasulfate shift, DMSO zero; activity (Tm shift, normalised), % at 9.99 µM; hit rate 1.5% among 340,000; AID 651658;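 active means mean Tm shift, scaled 0 neutral to 100 positive control, at about 1.3% or above, every replicate too, limit read from the data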
697 NFkB conf = inhibitors of the PMA/ionomycin-induced NF-kB reporter in 697 B cells, retest; shares compounds with 697 NFkB inh; 697 B-cell NF-kB luciferase, 16 h; inhibition, % at 4 µM; hit rate 35% among 2,000; AID 449746; in the data active means inhibition mostly above about 28%, no sharp cut-off; inactive means mostly below about 22%
An asterisk follows results filed as active; i = inactive; x = not tested or not shown; [ ] = remark or other dose. In the library only some 2.2% were active in any assay of this set; here they are far more common.

SMILES	697 NFkB inh	NR2E3 ag-1	NR2E3 ag-2	Jurkat NFkB inh	miR-122 sensor	FGF22 binding	697 NFkB conf
CCOC(=O)C1CCN(c2ncnc3c2cnn3-c2ccc(Cl)cc2)CC1	61*	0	1	24	x	x	67*
Cc1cc(OCC(=O)Nc2ccc(CN3CCOCC3)cc2)c2c(C)c(C)c(=O)oc2c1	38*	-1	1	6	0	0	21
CN(C)c1ccc(-c2nn3c(-c4cccnc4)nnc3s2)cc1	19	7	x	-8	x	x	x
COc1n[nH]c(C(=O)NCc2ccccc2)c1[N+](=O)[O-]	21	1	-26	5	2	0	x
CCc1ccc(NC(=O)[C@H](Cc2c[nH]c3ccccc23)NC(=O)[C@@H]2Cc3ccccc3CN2)cc1	i	-3	7	-67	11	0	-76
CC(C)(O)c1[nH]c2ccc(C(F)(F)F)cc2c1C(C)(C)O	-23	-2	-7	-13	-23	0	x
Clc1ccc2nc(N3CCN(c4ccccc4)CC3)sc2c1	-271	0	-120	-139	x	x	-208
CC(C)OCCCNC(=O)c1c(N)n(/N=C/c2ccccn2)c2nc3ccccc3nc12	44*	2	-20	39	-8	x	37*
O=C(Nc1ccccc1F)N[C@@H]1CC[C@@H](CCNC(=O)C2CCCC2)O[C@@H]1CO	x	x	x	x	6[16.7 µM]	0	x
Cc1ccc(NC(=O)c2ccc3c(c2)OCCO3)cc1	-252	1	-107	-139	4	x	-211
Cc1cccc2cc(/C=N/Nc3ccc(C(=O)O)cc3)c(Cl)nc12	-309	-3	-109	-76	x	0	-247
CC(C)C#Cc1cnc2c(c1)C(=O)N([C@@H](C)CO)C[C@H](C)[C@H](CN(C)C(=O)c1ccc3c(c1)OCO3)O2	x	x	x	x	-4[16.7 µM]	0	x
COc1ccccc1/C=C1\SC(=S)N(CCC(=O)Nc2cccc(O)c2)C1=O	35*	-1	-7	-12	x	0	31*
C[C@@H](NC(=O)C[C@H]1C[C@H]2c3cc(NC(=O)CN(C)C)ccc3O[C@H]2[C@@H](CO)O1)c1ccccc1	x	x	x	x	-1[16.7 µM]	0	x
Cc1ccc(CSCC(=O)Nc2ccccc2C(=O)O)cc1	i	1	-114	-25	2	0	-394
O=C(O)[C@@H]1[C@@H](CO)[C@@H]2Cn3c(ccc(C4=CCCCC4)c3=O)[C@@H]2N1C(=O)c1ccccc1F	x	x	x	x	3[16.7 µM]	0	x
C[C@H]1CN([C@@H](C)CO)C(=O)c2cc(-c3cccc(C(=O)N(C)C)c3)cnc2O[C@@H]1CN(C)S(=O)(=O)c1cccc(F)c1	x	x	x	x	5[16.7 µM]	0	x
CC(C)(C)c1ccc(-c2cc(N)n[nH]2)cc1	44*	-2	-37	-50	x	0	45*
CC(C)NC(=O)CSc1nc(N)c(NC(=O)c2ccccc2F)c(=O)[nH]1	12	0	-23	18	x	0	x
CCc1ccc(-c2nnn(CCC(=O)OC)n2)cc1	52*	0	23	10	3	x	64*
O=C(Nc1nc2nc(-c3ccccc3)cc(-c3ccccc3)n2n1)c1ccco1	47*	-2	-4	8	6	x	30*
C[C@@H]1CCCCO[C@H](CN(C)C(=O)C2CCCCC2)[C@H](C)CN([C@H](C)CO)C(=O)c2cc(NS(=O)(=O)c3cn(C)cn3)ccc2O1	x	x	x	x	4[16.7 µM]	1	x
C[C@H](CO)N1C[C@H](C)[C@H](CN(C)S(=O)(=O)c2cn(C)cn2)OCCCC[C@H](C)Oc2ccc(NS(=O)(=O)c3ccc(F)cc3)cc2C1=O	x	x	x	x	-3[16.7 µM]	-1	x
Cc1ccc(/C=C/C(=O)NC2=NCCS2)cc1	-417	1	-124	-144	2	0	-315
C(=N\Nc1nc(Nc2ccccc2)nc(Nc2ccccc2)n1)/c1cccnc1	35*	1	-16	-15	x	x	30*
